In ChEMBL document CHEMBL1156668, “Synthesis and antimicrobial activity of novel sulfone-linked bis heterocycles” (2008):
Converted amounts (≈) assume the structure as drawn.

What was measured:
Format in all cases: functional
[1] = system: Fusarium solani; assay: Antifungal activity against Fusarium solani at 100 ug after 48 hrs by agar disc-diffusion method; conditions: read-out: IZ
Summary of the method: (§1)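 Fungal strains from NCIM, Pune, were tested by disc diffusion on nutrient agar. Sterile 6 mm paper discs moistened with the compound solution in DMSO were placed on plates pre-inoculated with each fungus. Plates were incubated at 37 °C, and the inhibition-zone diameter was read after 48 h.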

[2] = system: Aspergillus niger; assay: Antifungal activity against Aspergillus niger at 100 ug after 48 hrs by agar disc-diffusion method; conditions: read-out: IZ; summary of the method: as §1
[3] = system: Klebsiella pneumoniae; assay: Antibacterial activity against Klebsiella pneumoniae at 200 ug after 24 hrs by agar disc-diffusion method; conditions: read-out: IZ
Summary of the method: (§2)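 Agar disc diffusion on nutrient agar with bacterial strains from NCIM, Pune. Sterile 6 mm filter-paper discs were wetted with compound in DMSO and placed on plates already inoculated with each organism. Plates were incubated at 37 °C, and the diameter of the growth-inhibition zone was measured after 24 h.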

[4] = system: Escherichia coli; assay: Antibacterial activity against Escherichia coli at 100 ug after 24 hrs by agar disc-diffusion method; conditions: read-out: IZ; summary of the method: as §2
[5] = system: Escherichia coli; assay: Antibacterial activity against Escherichia coli at 200 ug after 24 hrs by agar disc-diffusion method; conditions: read-out: IZ; summary of the method: as §2
[6] = system: Bacillus subtilis; assay: Antibacterial activity against Bacillus subtilis at 100 ug after 24 hrs by agar disc-diffusion method; conditions: read-out: IZ; summary of the method: as §2
[7] = system: Aspergillus niger; assay: Antifungal activity against Aspergillus niger at 200 ug after 48 hrs by agar disc-diffusion method; conditions: read-out: IZ; summary of the method: as §1
[8] = system: Bacillus subtilis; assay: Antibacterial activity against Bacillus subtilis at 200 ug after 24 hrs by agar disc-diffusion method; conditions: read-out: IZ; summary of the method: as §2
[9] = system: Staphylococcus aureus; assay: Antibacterial activity against Staphylococcus aureus at 100 ug after 24 hrs by agar disc-diffusion method; conditions: read-out: IZ; summary of the method: as §2
[10] = system: Curvularia lunata; assay: Antifungal activity against Curvularia lunata at 100 ug after 48 hrs by agar disc-diffusion method; conditions: read-out: IZ; summary of the method: as §1
[11] = system: Staphylococcus aureus; assay: Antibacterial activity against Staphylococcus aureus at 200 ug after 24 hrs by agar disc-diffusion method; conditions: read-out: IZ; summary of the method: as §2
[12] = system: Klebsiella pneumoniae; assay: Antibacterial activity against Klebsiella pneumoniae at 100 ug after 24 hrs by agar disc-diffusion method; conditions: read-out: IZ; summary of the method: as §2
[13] = system: Fusarium solani; assay: Antifungal activity against Fusarium solani at 200 ug after 48 hrs by agar disc-diffusion method; conditions: read-out: IZ; summary of the method: as §1
[14] = system: Curvularia lunata; assay: Antifungal activity against Curvularia lunata at 200 ug after 48 hrs by agar disc-diffusion method; conditions: read-out: IZ; summary of the method: as §1
[15] = system: Curvularia lunata; assay: Antifungal activity against Curvularia lunata after 48 hrs by microdilution susceptibility method
Summary of the method: (§3)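 Broth microdilution with fungi from NCIM, Pune. Fungal suspensions were added to wells containing the compound and incubated at 36 °C for 48 h. MIC was recorded as the lowest concentration with no turbidity, that is, no visible growth.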

[16] = system: Staphylococcus aureus; assay: Antibacterial activity against Staphylococcus aureus after 24 hrs by microdilution susceptibility method
Summary of the method: (§4)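 Microdilution susceptibility test on bacterial strains from NCIM, Pune. Microorganism suspensions were inoculated into wells containing the compound and incubated at 36 °C for 24 h. MIC was taken as the lowest concentration showing no turbidity, meaning complete inhibition of visible growth.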

[17] = system: Fusarium solani; assay: Antifungal activity against Fusarium solani after 48 hrs by microdilution susceptibility method; summary of the method: as §3
[18] = system: Escherichia coli; assay: Antibacterial activity against Escherichia coli after 24 hrs by microdilution susceptibility method; summary of the method: as §4
[19] = system: Klebsiella pneumoniae; assay: Antibacterial activity against Klebsiella pneumoniae after 24 hrs by microdilution susceptibility method; summary of the method: as §4
[20] = system: Bacillus subtilis; assay: Antibacterial activity against Bacillus subtilis after 24 hrs by microdilution susceptibility method; summary of the method: as §4
[21] = system: Aspergillus niger; assay: Antifungal activity against Aspergillus niger after 48 hrs by microdilution susceptibility method; summary of the method: as §3

Row | MIC [15] [mg/L] | MIC [16] [mg/L] | MIC [17] [mg/L] | MIC [18] [mg/L] | MIC [19] [mg/L] | MIC [20] [mg/L] | SMILES | zone of inhibition at 100 µg/disc [1] [mm] | zone of inhibition at 100 µg/disc [2] [mm] | zone of inhibition at 200 µg/disc [3] [mm] | zone of inhibition at 100 µg/disc [4] [mm] | zone of inhibition at 200 µg/disc [5] [mm] | zone of inhibition at 100 µg/disc [6] [mm] | zone of inhibition at 200 µg/disc [7] [mm] | zone of inhibition at 200 µg/disc [8] [mm] | zone of inhibition at 100 µg/disc [9] [mm] | zone of inhibition at 100 µg/disc [10] [mm] | zone of inhibition at 200 µg/disc [11] [mm] | zone of inhibition at 100 µg/disc [12] [mm] | zone of inhibition at 200 µg/disc [13] [mm] | zone of inhibition at 200 µg/disc [14] [mm] | further results
1 | – | – | – | – | – | – | O=S(=O)(Cc1nnc(S)o1)C1=NNC[C@@H]1c1ccc(Cl)cc1 | 15 | 14 | 14 | 11 | 13 | 15 | 18 | 18 | 13 | 16 | 17 | 11 | 18 | 19 | –
2 | – | – | – | – | – | – | O=S(=O)(Cc1nnc(S)s1)C1=NNC[C@@H]1c1ccccc1 | 22 | 25 | 20 | 15 | 20 | 20 | 28 | 23 | 18 | 26 | 21 | 17 | 24 | 29 | –
3 | – | – | – | – | – | – | Cc1ccc([C@H]2CNN=C2S(=O)(=O)Cc2nnc(S)o2)cc1 | 16 | 17 | 12 | 12 | 14 | 13 | 21 | 16 | 12 | 16 | 15 | 10 | 20 | 18 | –
4 | 100 (≈ 267 µM) | 100 (≈ 267 µM) | 100 (≈ 267 µM) | 200 (≈ 533 µM) | 200 (≈ 533 µM) | 200 (≈ 533 µM) | O=S(=O)(Cc1nnc(S)s1)C1=NNC[C@@H]1c1ccc(Cl)cc1 | 28 | 26 | 26 | 22 | 27 | 28 | 29 | 31 | 25 | 23 | 29 | 24 | 31 | 26 | MIC [21]: 200 mg/L (≈ 533 µM)
5 | – | – | – | – | – | – | Cc1ccc([C@H]2CNN=C2S(=O)(=O)Cc2nnc(S)s2)cc1 | 24 | 22 | 19 | 18 | 21 | 16 | 24 | 19 | 14 | 20 | 17 | 16 | 26 | 23 | –
6 | – | – | – | – | – | – | Cc1ccc([C@H]2CNN=C2S(=O)(=O)Cc2nnc(S)n2N)cc1 | 32 | 35 | 24 | 24 | 26 | 27 | 38 | 29 | 25 | 34 | 28 | 22 | 37 | 39 | –
7 | – | – | – | – | – | – | O=S(=O)(Cc1nnc(S)o1)C1=NNC[C@@H]1c1ccccc1 | 17 | 16 | 16 | 15 | 18 | 13 | 21 | 15 | 14 | 17 | 16 | 14 | 19 | 22 | –
8 | 100 (≈ 295 µM) | 25 (≈ 73.9 µM) | 100 (≈ 295 µM) | 50 (≈ 148 µM) | 100 (≈ 295 µM) | 25 (≈ 73.9 µM) | Nn1c(S)nnc1CS(=O)(=O)C1=NNC[C@@H]1c1ccccc1 | 39 | 36 | 24 | 22 | 25 | 31 | 39 | 33 | 28 | 37 | 30 | 21 | 44 | 41 | MIC [21]: 100 mg/L (≈ 295 µM)
9 | 12.5 (≈ 33.5 µM) | 12.5 (≈ 33.5 µM) | 25 (≈ 67 µM) | 50 (≈ 134 µM) | 50 (≈ 134 µM) | 12.5 (≈ 33.5 µM) | Nn1c(S)nnc1CS(=O)(=O)C1=NNC[C@@H]1c1ccc(Cl)cc1 | 40 | 36 | 28 | 23 | 25 | 34 | 40 | 36 | 32 | 39 | 35 | 26 | 43 | 42 | MIC [21]: 25 mg/L (≈ 67 µM)

Row | SMILES | MIC [15] [mg/L] | MIC [16] [mg/L] | MIC [17] [mg/L] | MIC [18] [mg/L] | MIC [19] [mg/L] | MIC [20] [mg/L] | zone of inhibition at 100 µg/disc [1] [mm] | zone of inhibition at 100 µg/disc [2] [mm] | zone of inhibition at 200 µg/disc [3] [mm] | zone of inhibition at 100 µg/disc [4] [mm] | zone of inhibition at 200 µg/disc [5] [mm] | zone of inhibition at 100 µg/disc [6] [mm] | zone of inhibition at 200 µg/disc [7] [mm] | zone of inhibition at 200 µg/disc [8] [mm] | zone of inhibition at 100 µg/disc [9] [mm] | zone of inhibition at 100 µg/disc [10] [mm] | zone of inhibition at 200 µg/disc [11] [mm] | zone of inhibition at 100 µg/disc [12] [mm] | zone of inhibition at 200 µg/disc [13] [mm] | zone of inhibition at 200 µg/disc [14] [mm] | further results
10 | O=C(N[C@H](CO)[C@H](O)c1ccc([N+](=O)[O-])cc1)C(Cl)Cl [CHLORAMPHENICOL] | – | 6.25 (≈ 19.3 µM) | – | 6.25 (≈ 19.3 µM) | 12.5 (≈ 38.7 µM) | 6.25 (≈ 19.3 µM) | – | – | 45 | 40 | 44 | 38 | – | 41 | 35 | – | 39 | 42 | – | – | –
11 | CC(=O)N1CCN(c2ccc(OCC3COC(Cn4ccnc4)(c4ccc(Cl)cc4Cl)O3)cc2)CC1 (stereo not drawn) [KETOCONAZOLE] | 6.25 (≈ 11.8 µM) | – | 12.5 (≈ 23.5 µM) | – | – | – | 38 | 36 | – | – | – | – | 39 | – | – | 41 | – | – | 42 | 44 | MIC [21]: 6.25 mg/L (≈ 11.8 µM)
